The target of assay [1] is T1, Dual specificity mitogen-activated protein kinase kinase; MEK1/2 (Homo sapiens, UniProt P36507+Q02750). As to the kind of experiment: Inhibition of MEK1/2 in human HT-29 cells assessed as reduction in cell proliferation after 72 hrs by CellTiter-Glo assay. The format is cell-based. Put shortly:
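HT-29 cells were plated at 2,000/well in DMEM or RPMI with 10% FBS and left overnight at 37°C, 5% CO2. Medium was replaced with compound at 3-fold dilutions from 3.3 µM to 4.5 nM. After 72 h, viability was read by CellTiter-Glo luminescence and IC50 calculated.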

The test system of assay [2] is Mus musculus. As to the kind of experiment: In vivo inhibition of MEK1/2 in LmnaH222P/H222P mouse model of cardiomyopathy assessed as reduction in ERK1/2 activation-mediated muscular dystrophy by measuring increase in forelimb grip fatigue index at 6 mg/kg/day, po administered 6 days per week via gavage starting from 14 weeks of age up to 20 weeks of age. The format is functional, organism-based. An outline of the steps:
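Forelimb grip strength was tested by an investigator blind to treatment on two consecutive days and normalized to body mass. Fatigue index = (C+D)/(A+B), where A–D are sums of pulls 1–3, 4–6, 10–12 and 13–15; a value of 1 means no fatigue. Mice were gavaged from weeks 14–20; n = 7 placebo, 6 treated.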

Assay [3] is described as follows: Cardioprotective activity in LmnaH222P/H222P mouse model of cardiomyopathy assessed as left ventricular end diastolic diameter at 6 mg/kg/day, po administered 6 days per week via gavage starting from 14 weeks of age up to 20 weeks of age by echocardiographic method (reference value: 3.96 +/- 0.08 millimeter). The assay is classed as functional, organism-based. Conditions: Heart.

Assay [4] can be described thus: Cardioprotective activity in LmnaH222P/H222P mouse model of cardiomyopathy assessed as left ventricular fractional shortening at 6 mg/kg/day, po administered 6 days per week via gavage starting from 14 weeks of age up to 20 weeks of age by echocardiographic method (reference value: 16.36 +/- 1.08%). Conditions: Heart. The format is functional, organism-based.
The subject of assay [5] is Mus musculus. As to the kind of experiment: In vivo inhibition of MEK1/2 in LmnaH222P/H222P mouse model of cardiomyopathy assessed as reduction in ERK1/2 activation-mediated muscular dystrophy by measuring inhibition of serum creatine phosphokinase activity at 6 mg/kg/day, po administered 6 days per week via gavage starting from 14 weeks of age up to 20 weeks of age. The format is functional, organism-based. Put shortly:
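Serum from male Lmna H222P/H222P mice gavaged with vehicle or 3 or 6 mg/kg/day from 14 to 20 weeks of age was assayed for creatine phosphokinase activity. Means ± SE, n = 10 per group.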

A short description of assay [6]: Cardioprotective activity in LmnaH222P/H222P mouse model of cardiomyopathy assessed as heart rate at 6 mg/kg/day, po administered 6 days per week via gavage starting from 14 weeks of age up to 20 weeks of age by echocardiographic method (reference value: 502.73 +/- 0.46 bpm). The assay is classed as functional, organism-based.
Assay [7] is described as follows: Cardioprotective activity in LmnaH222P/H222P mouse model of cardiomyopathy assessed as left ventricular end systolic diameter at 3 mg/kg/day, po administered 6 days per week via gavage starting from 14 weeks of age up to 20 weeks of age by echocardiographic method (reference value: 3.32 +/- 0.1 millimeter). The assay is classed as functional, organism-based. Conditions: Heart.

The nature of assay [8]: Cardioprotective activity in LmnaH222P/H222P mouse model of cardiomyopathy assessed as left ventricular fractional shortening at 3 mg/kg/day, po administered 6 days per week via gavage starting from 14 weeks of age up to 20 weeks of age by echocardiographic method (reference value: 16.36 +/- 1.08%). To be noted: Heart. The assay is classed as functional, organism-based.

Assay [9] concerns Mus musculus. As to the kind of experiment: In vivo inhibition of MEK1/2 in LmnaH222P/H222P mouse model of cardiomyopathy assessed as reduction in ERK1/2 phosphorylation in heart at 3 to 6 mg/kg/day, po administered 6 days per week via gavage starting from 14 weeks of age up to 20 weeks of age by immunoblot method. The format is functional, organism-based. Put shortly: (§1)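 Heart, liver and quadriceps from male mutant mice gavaged 3 or 6 mg/kg/day (weeks 14–20) were homogenized for protein. Proteins were run on SDS-PAGE, transferred to nitrocellulose and probed for phospho- and total ERK1/2 with HRP secondaries and chemiluminescence. Scanned blots were quantified as the pERK1/2 to total ERK1/2 ratio; n = 3, means ± SE.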
(Immunoblotting shows a protein as a band on a membrane.)

A short description of assay [10]: Cardioprotective activity in LmnaH222P/H222P mouse model of cardiomyopathy assessed as reduction in Myl7 mRNA expression in heart at 6 mg/kg/day, po administered 6 days per week via gavage starting from 14 weeks of age up to 20 weeks of age by qRT-PCR method relative to placebo treated control. The assay is classed as functional, organism-based. Put shortly: (§2)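 Hearts from male Lmna H222P/H222P mice gavaged 6 days/week, weeks 14–20, with vehicle or 3 or 6 mg/kg/day. Real-time RT-PCR with SYBR green and 200 nM of each primer; 95°C 2 min, then 50 cycles of 95°C 30 s and 62°C 30 s. ΔΔCT method normalized to Gapdh; fold change versus placebo (n = 5, 5, 6).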
(In general: In qPCR the cycle at which signal appears reflects the starting amount.)

A short description of assay [11]: Cardioprotective activity in LmnaH222P/H222P mouse model of cardiomyopathy assessed as heart rate at 3 mg/kg/day, po administered 6 days per week via gavage starting from 14 weeks of age up to 20 weeks of age by echocardiographic method (reference value: 502.73 +/- 0.46 bpm). The assay is classed as functional, organism-based.
Assay [12] in a line: Cardioprotective activity in LmnaH222P/H222P mouse model of cardiomyopathy assessed as reduction in Nppa mRNA expression in heart at 3 to 6 mg/kg/day, po administered 6 days per week via gavage starting from 14 weeks of age up to 20 weeks of age by qRT-PCR method relative to placebo treated control. The assay is classed as functional, organism-based. An outline of the steps: as §2

Assay [13] is described as follows: Cardioprotective activity in LmnaH222P/H222P mouse model of cardiomyopathy assessed as left ventricular end diastolic diameter at 3 mg/kg/day, po administered 6 days per week via gavage starting from 14 weeks of age up to 20 weeks of age by echocardiographic method (reference value: 3.96 +/- 0.08 millimeter). Conditions: Heart. The assay is classed as functional, organism-based.

In assay [14] the test system is Mus musculus. In words: In vivo inhibition of MEK1/2 in LmnaH222P/H222P mouse model of cardiomyopathy assessed as reduction in ERK1/2 phosphorylation in quadriceps muscle at 6 mg/kg/day, po administered 6 days per week via gavage starting from 14 weeks of age up to 20 weeks of age by immunoblot method. The format is functional, organism-based. Put shortly:
as §1

For assay [15], the system named is Mus musculus. In words: In vivo inhibition of MEK1/2 in LmnaH222P/H222P mouse model of cardiomyopathy assessed as reduction in ERK1/2 phosphorylation in liver at 3 to 6 mg/kg/day, po administered 6 days per week via gavage starting from 14 weeks of age up to 20 weeks of age by immunoblot method. The format is functional, organism-based. Put shortly:
as §1

The nature of assay [16]: Cardioprotective activity in LmnaH222P/H222P mouse model of cardiomyopathy assessed as left ventricular end systolic diameter at 6 mg/kg/day, po administered 6 days per week via gavage starting from 14 weeks of age up to 20 weeks of age by echocardiographic method (reference value: 3.32 +/- 0.1 millimeter). Conditions: Heart. The format is functional, organism-based.
A short description of assay [17]: Cardioprotective activity in LmnaH222P/H222P mouse model of cardiomyopathy assessed as reduction in myocardial fibrosis administered 6 days per week via oral gavage starting from 14 weeks of age up to 20 weeks of age by masson trichrome staining based assay. The assay is classed as functional, tissue-based. Conditions: Heart. An outline of the steps:
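Left ventricles from male mutant mice dosed 3 or 6 mg/kg/day by gavage (weeks 14–20) were fixed in 4% formaldehyde for 48 h, paraffin-embedded, cut at 5 μm and stained with Masson trichrome. Graded 0–4 for vacuolation and fibrosis: 0–2 no fibrosis with none, mild or moderate vacuolation; 3 mild fibrosis; 4 severe fibrosis. n = 5, 5, 6.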

Assay [18] deals with T1, Dual specificity mitogen-activated protein kinase kinase; MEK1/2. In words: Inhibition of MEK1/2 in HEK293 cells assessed as reduction in ERK1/2 phosphorylation at 0.001 to 1 uM after 24 hrs by immunoblot method. The format is cell-based. Put shortly: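 HEK-293 cells were grown in DMEM with 10% FBS, seeded at 5.0×10^5 per well and grown 24 h. After rinsing, they were exposed 24 h to serial dilutions from 1 to 0.001 µM final, or to Cremophor EL/saline vehicle. Cells were then washed with PBS, extracted and immunoblotted for phospho- and total ERK1/2.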

The source made the active and inactive calls. The rule behind the calls is not given here.

In ChEMBL document CHEMBL3875205, “Macrocyclic MEK1/2 inhibitor with efficacy in a mouse model of cardiomyopathy caused by lamin A/C gene mutation” (Bioorg Med Chem, 2017) one finds IC50, inhibition and Activity data, which are given here for two compounds.

By IC50 is commonly meant the midpoint of a concentration-inhibition curve.

T1 sequence (P36507 whole entry, looked up): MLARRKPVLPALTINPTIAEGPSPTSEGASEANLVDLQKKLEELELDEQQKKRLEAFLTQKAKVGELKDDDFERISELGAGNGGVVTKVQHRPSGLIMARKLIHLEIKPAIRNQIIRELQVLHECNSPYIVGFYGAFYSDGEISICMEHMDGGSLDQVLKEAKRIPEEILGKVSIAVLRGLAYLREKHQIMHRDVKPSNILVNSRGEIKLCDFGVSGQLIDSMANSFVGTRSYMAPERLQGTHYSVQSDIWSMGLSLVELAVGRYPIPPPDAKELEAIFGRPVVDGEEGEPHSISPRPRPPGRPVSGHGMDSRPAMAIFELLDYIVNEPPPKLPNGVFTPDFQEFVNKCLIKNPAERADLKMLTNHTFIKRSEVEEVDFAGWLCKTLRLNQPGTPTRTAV
T1 sequence (Q02750 whole entry, looked up): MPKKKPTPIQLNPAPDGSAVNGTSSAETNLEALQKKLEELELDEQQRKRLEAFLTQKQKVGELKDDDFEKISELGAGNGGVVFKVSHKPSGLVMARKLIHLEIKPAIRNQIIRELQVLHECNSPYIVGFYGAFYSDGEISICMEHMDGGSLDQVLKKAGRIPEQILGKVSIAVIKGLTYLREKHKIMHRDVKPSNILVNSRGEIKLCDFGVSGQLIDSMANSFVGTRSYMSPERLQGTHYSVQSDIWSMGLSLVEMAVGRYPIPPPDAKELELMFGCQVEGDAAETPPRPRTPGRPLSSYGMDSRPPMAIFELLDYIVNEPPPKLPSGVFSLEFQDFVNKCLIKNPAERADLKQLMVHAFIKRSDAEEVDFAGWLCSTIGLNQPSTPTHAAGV

On to `O=S1(=O)Nc2c(cc(F)c(F)c2Nc2ccc(I)cc2F)OCC(O)C(O)CC12CC2` (single isomer, unassigned; form 2), for which, in assay [1], the IC50 stood at 400 nM.

`O=S1(=O)Nc2c(cc(F)c(F)c2Nc2ccc(I)cc2F)OCC(O)C(O)CC12CC2` (single isomer, unassigned; form 1): the inhibition entry (in the assay on Mus musculus [2]; in the assay with Mus musculus [5]; with Mus musculus [9]; in the assay on Mus musculus [14]; in the assay with Mus musculus [15]; in [18]) was “Active” each time. Besides, the Activity worked out at 3.77 mm in assay [3]; 20.6% in assay [4]; 502 bpm in assay [6]; 3.24 mm in assay [7]; 19.4% in assay [8]; 504 bpm in assay [11]. Besides, the Activity is 4 mm in [13], 3.02 mm in assay [16] and “Dose-dependent effect” in assay [17]. Besides, the outcome in assay [10] and in assay [12] was Active.
